Results from ChEMBL document CHEMBL3745708, “Design of α7 nicotinic acetylcholine receptor ligands using the (het)Aryl-1,2,3-triazole core: Synthesis, in vitro evaluation and SAR studies” (Eur J Med Chem, 2016).

Columns and labels:
[1] = target: Neuronal acetylcholine receptor subunit alpha-7 (Rattus norvegicus, UniProt Q05941); experiment: Displacement of [125I]alpha-bungarotoxin from alpha7 nAchR in rat frontal cortices
Procedure, shortened: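 Competition binding against [125I]-α-bungarotoxin as reference radioligand at α7 nAChR. IC50 read graphically for each compound, then converted to Ki.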

[2] = target: Neuronal acetylcholine receptor; alpha4/beta2 (Homo sapiens, UniProt P17787+P43681); experiment: Displacement of [3H]cytisine from human recombinant alpha4beta2 nicotinic receptor expressed in SH-SY5Y cells after 120 mins by scintillation counting; assay type: cell-based
Procedure, shortened: (§1)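 Selectivity binding run by an outside contract lab on cells transfected with the human recombinant receptor. Reference radioligands: [3H]cytisine for α4β2 and [3H]BRL 43694 for 5-HT3.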

[3] = target: T1, 5-hydroxytryptamine receptor 3A (Homo sapiens, UniProt P46098); experiment: Displacement of [3H]BRL 43694 from human 5-HT3 receptor expressed in CHO cells after 120 mins by scintillation counting; assay type: cell-based; procedure, shortened: as §1
T1 sequence (P46098 whole entry): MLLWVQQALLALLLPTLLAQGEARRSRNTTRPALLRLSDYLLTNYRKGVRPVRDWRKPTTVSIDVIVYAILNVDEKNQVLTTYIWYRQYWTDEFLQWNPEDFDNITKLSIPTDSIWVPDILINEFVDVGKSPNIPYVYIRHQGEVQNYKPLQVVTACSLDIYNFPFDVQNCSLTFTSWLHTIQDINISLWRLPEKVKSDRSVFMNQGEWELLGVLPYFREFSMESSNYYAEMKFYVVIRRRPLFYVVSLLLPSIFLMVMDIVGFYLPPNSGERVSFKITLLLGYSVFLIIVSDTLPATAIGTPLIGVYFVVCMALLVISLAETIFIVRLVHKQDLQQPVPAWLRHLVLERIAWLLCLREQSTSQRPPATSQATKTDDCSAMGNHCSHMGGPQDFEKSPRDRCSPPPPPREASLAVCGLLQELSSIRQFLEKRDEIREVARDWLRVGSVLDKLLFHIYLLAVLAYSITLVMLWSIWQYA

Sequence of Neuronal acetylcholine receptor subunit alpha-7 (Q05941 whole entry): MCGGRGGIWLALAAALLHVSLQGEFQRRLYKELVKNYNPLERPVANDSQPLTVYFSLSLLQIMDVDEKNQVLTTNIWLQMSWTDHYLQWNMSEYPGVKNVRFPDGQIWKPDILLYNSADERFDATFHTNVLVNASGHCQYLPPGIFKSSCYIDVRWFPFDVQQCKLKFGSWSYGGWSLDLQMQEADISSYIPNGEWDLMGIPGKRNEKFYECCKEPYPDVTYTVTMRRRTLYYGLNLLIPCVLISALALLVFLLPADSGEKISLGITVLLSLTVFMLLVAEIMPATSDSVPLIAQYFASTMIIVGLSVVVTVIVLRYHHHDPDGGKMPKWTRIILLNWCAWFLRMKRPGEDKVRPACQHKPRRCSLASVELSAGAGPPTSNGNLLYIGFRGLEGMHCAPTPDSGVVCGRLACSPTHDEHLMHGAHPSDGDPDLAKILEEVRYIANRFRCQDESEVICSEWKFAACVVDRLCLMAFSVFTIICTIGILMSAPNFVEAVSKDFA
Sequence of Neuronal acetylcholine receptor; alpha4/beta2 (P17787 whole entry): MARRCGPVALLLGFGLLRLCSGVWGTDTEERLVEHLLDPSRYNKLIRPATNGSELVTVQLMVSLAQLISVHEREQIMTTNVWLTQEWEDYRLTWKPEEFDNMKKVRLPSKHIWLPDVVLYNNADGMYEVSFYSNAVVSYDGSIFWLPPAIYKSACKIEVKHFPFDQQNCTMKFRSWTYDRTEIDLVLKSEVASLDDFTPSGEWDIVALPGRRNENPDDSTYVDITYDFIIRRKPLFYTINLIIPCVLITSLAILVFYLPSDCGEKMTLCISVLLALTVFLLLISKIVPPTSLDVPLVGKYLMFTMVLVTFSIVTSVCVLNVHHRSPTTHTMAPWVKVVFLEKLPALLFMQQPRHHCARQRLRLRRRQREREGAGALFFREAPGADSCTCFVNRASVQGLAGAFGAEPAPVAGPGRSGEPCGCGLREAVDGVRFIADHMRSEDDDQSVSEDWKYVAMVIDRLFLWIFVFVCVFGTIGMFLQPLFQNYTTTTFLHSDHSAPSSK
Sequence of Neuronal acetylcholine receptor; alpha4/beta2 (P43681 whole entry): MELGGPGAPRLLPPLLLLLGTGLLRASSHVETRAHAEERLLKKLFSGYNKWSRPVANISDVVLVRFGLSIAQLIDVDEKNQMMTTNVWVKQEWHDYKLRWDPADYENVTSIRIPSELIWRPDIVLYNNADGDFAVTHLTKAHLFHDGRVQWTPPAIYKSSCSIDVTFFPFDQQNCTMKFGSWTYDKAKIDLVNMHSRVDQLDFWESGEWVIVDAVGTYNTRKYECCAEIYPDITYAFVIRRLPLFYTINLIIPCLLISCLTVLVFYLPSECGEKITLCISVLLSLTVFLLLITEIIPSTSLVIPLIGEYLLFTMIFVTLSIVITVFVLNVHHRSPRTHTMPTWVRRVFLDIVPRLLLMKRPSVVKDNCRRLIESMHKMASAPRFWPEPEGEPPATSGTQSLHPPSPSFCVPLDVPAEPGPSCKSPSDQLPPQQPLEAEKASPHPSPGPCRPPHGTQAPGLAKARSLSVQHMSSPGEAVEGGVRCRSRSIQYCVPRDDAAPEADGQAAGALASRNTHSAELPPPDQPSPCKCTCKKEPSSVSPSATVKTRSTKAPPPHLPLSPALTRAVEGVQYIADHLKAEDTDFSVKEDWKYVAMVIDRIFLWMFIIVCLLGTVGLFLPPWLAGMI

How did the Ki [1] turn out when COc1ccccc1-c1cn([C@H]2CN3CCC2CC3)nn1 was run?
Its Ki is 112 nM.

For COc1ccc(-n2cc(C3(O)CN4CCC3CC4)nn2)cc1 (stereo not drawn), which Ki [1] is on record?
Its Ki is greater than 1000 nM.

Which Ki [1] does the source give for O=C(N[C@@H]1CN2CCC1CC2)c1cc2ccoc2cn1 here?
The Ki was 1.27 nM.

With OC1(c2cn(-c3ccc(Br)cc3)nn2)CN2CCC1CC2 (stereo not drawn) as the compound, how does the Ki [1] read?
The Ki was greater than 1000 nM.

With COc1cccc(-c2cn([C@H]3CN4CCC3CC4)nn2)c1 as the compound, how does the Ki [2] read?
Its Ki is 1000 nM.

What about the Ki [3] of the same compound?
Its Ki is 3 nM.

For COc1ccc(-n2cc(C3(F)CN4CCC3CC4)nn2)cc1 (stereo not drawn), which Ki [1] is on record?
The Ki was greater than 1000 nM.

FCCc1ccc(-c2cn([C@H]3CN4CCC3CC4)nn2)cc1 was tested. Which Ki [1] did it give?
Its Ki is 230 nM.

How did the Ki [1] turn out when OCCc1ccc(-c2cn([C@H]3CN4CCC3CC4)nn2)cc1 was run?
Its Ki is 130 nM.

OCc1ccc(-c2cn([C@H]3CN4CCC3CC4)nn2)cc1 was tested. Which Ki [1] did it give?
Its Ki is 10 nM.

Which Ki [1] does the source give for c1cc(-c2cn([C@H]3CN4CCC3CC4)nn2)ccn1 here?
The Ki was 141 nM.

Which Kd [1] does the source give for c1cc2cc(-c3cn(C4CN5CCC4CC5)nn3)ccc2[nH]1 (stereo not drawn) here?
Its Kd is 120 nM.

And the Ki [2]?
Its Ki is 750 nM.

What about the Ki [3] of the same compound?
Its Ki is 52 nM.

With FCc1ccc(-c2cn([C@H]3CN4CCC3CC4)nn2)cc1 as the compound, how does the Ki [1] read?
The Ki was 21 nM.

How did the Ki [1] turn out when COCOCCOc1ccc(-c2cn([C@H]3CN4CCC3CC4)nn2)cc1 was run?
The Ki was 225 nM.

Which Ki [2] does the source give for c1cc2cc(-c3cn([C@H]4CN5CCC4CC5)nn3)ccc2o1 here?
Its Ki is 1000 nM.

And the Ki [3]?
Its Ki is 3 nM.

With COc1ccc(-c2cn([C@H]3CN4CCC3CC4)nn2)cc1 as the compound, how does the Ki [1] read?
Its Ki is 11 nM.

For OCCOc1ccc(-c2cn([C@H]3CN4CCC3CC4)nn2)cc1, which Ki [1] is on record?
The Ki was 215 nM.

How did the Ki [1] turn out when FCCOc1ccc(-c2cn([C@H]3CN4CCC3CC4)nn2)cc1 was run?
Its Ki is 190 nM.

For Fc1ccc(-c2cn([C@H]3CN4CCC3CC4)nn2)cc1, which Ki [1] is on record?
The Ki was 15 nM.

For O=C(N[C@H]1CN2CCC1CC2)c1ccc(Cl)cc1 [PNU-282987], which Ki [1] is on record?
Its Ki is 17 nM.
